NadD block: inhibitors of Staphylococcus aureus NadD | inhibition, % at 20 µM | purified NadD enzyme, colorimetric absorbance read-out | 360,000 compounds, 0.78% hits | AID 602399; in the data active means inhibition above about 26%
rCAG binder: binds r(CAG) RNA repeats | r(CAG) RNA repeat, TO-PRO-1 dye displacement fluorescence | inhibition, % at 3 µM | 370,000 compounds, 1.3% hits;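 active means inhibition above the plate cutoff, the mean of all test compounds on that plate plus 3 SD, cut at about 35% in these data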;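 further: 0% = DMSO alone and 100% = 100 µM mitoxantrone as full dye displacement; higher means more dye released from RNA so lower well fluorescence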
ASAP1 inh: inhibitors of human ASAP1 ArfGAP activity; AID 624377; Q9ULH1; 360,000 compounds, 0.19% hits; ASAP1-stimulated ARF1 GTP hydrolysis, GDP FP detection; inhibition, % at 16.5 µM; in the data active means inhibition above about 25%;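 further: 0% = vehicle with enzyme and substrate and 100% = no enzyme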
ARFGAP1 inh: rat ARFGAP1 inhibition | inhibition, % at 16.5 µM | Arfgap1-stimulated ARF1 GTP hydrolysis, GDP FP detection | Q62848 | 360,000 compounds, 0.26% hits;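 active means inhibition above a per-plate limit, mean inhibition of low control wells plus 3 SD, cut at about 25% in these data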;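 further: 0% = DMSO wells with enzyme and 100% = wells lacking Arfgap1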
Target sequence (Q62848 1-136 limits assumed): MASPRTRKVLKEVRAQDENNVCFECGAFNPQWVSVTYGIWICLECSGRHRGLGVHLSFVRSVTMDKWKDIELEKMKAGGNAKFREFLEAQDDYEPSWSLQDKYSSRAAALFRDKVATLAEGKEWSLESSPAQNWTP
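Material: truncated rat Arfgap1 GAP domain; Incubation: compound-enzyme preincubation 20 min, reaction 120 min, detection 60 min, 25 °C; Read-out: percent inhibition of Arfgap1-stimulated GTP hydrolysis; Technique: FP, GDP Alexa 633 tracer displaced from anti-GDP antibody, 620/688 nm; Controls: No-Arfgap1 wells (100%) versus DMSO full-reaction wells (0%); Replication: single well per compound.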
ASAP1 inh confirm: confirmation of human ASAP1 inhibitors | 620 compounds, 37% hits | shares compounds with ASAP1 inh | inhibition, % at 16.5 µM | AID 624431 | ASAP1-stimulated Arf1 GTPase, GDP fluorescence polarization;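 active means mean inhibition over triplicates exceeds the hit threshold derived for the earlier primary screening run, cut at about 25% in these data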
ARFGAP1 inh conf: confirmation of rat ARFGAP1 inhibitors | ARFGAP1-stimulated ARF1 GTP hydrolysis, GDP tracer FP | shares compounds with ARFGAP1 inh | 890 compounds, 30% hits | AID 651608 | inhibition, % at 16.5 µM;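 active means average inhibition over triplicates above the hit cutoff set in the earlier primary screen, cut at about 25% in these data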;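 further: 0% = Arfgap1 plus ARF1-GTP with DMSO and 100% = wells lacking Arfgap1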
Target sequence (Q62848 whole entry, looked up): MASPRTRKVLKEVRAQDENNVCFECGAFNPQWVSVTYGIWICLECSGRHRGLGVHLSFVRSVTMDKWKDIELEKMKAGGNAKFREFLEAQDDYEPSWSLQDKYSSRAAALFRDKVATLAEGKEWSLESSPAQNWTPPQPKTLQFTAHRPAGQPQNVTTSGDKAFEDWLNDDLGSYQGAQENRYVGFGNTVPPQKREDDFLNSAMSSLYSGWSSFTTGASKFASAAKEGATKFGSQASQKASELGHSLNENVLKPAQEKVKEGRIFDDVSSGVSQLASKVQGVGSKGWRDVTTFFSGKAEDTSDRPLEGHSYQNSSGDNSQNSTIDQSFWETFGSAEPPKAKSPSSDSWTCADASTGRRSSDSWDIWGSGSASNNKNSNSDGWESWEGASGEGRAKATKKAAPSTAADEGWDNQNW
rCAG binder conf: r(CAG) RNA repeat binding, confirmation; shares compounds with rCAG binder; TO-PRO-1 dye displacement fluorescence; inhibition, % at 3 µM; 4,300 compounds, 70% hits; AID 652065;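 active means inhibition above a per-plate cutoff, the mean inhibition of sample wells plus 3 SD, cut at about 35% in these data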;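 further: loss of TO-PRO-1 fluorescence as compound displaces dye from 1x1 AA loop RNA; 0% = DMSO only wells and 100% = 100 µM mitoxantrone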
dCAG dye counter: disrupts DNA CAG TO-PRO-1 complex, flagging rCAG hits; shares compounds with rCAG binder; d(CAG) DNA oligo TO-PRO-1 dye displacement, fluorescence; inhibition, % at 3 µM; 4,300 compounds, 94% hits; AID 652068;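 active means inhibition above its plate's cutoff, the mean test-well inhibition plus 3 SD, cut at about 4.8% in these data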;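 further: 0% = DNA dye mix with DMSO and 100% = 100 µM mitoxantrone; hits displace the dye from DNA and so lower well fluorescence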
* hit, by the source's call. A selection: hits, their analogues and other compounds. The true share with any hit is near 2.2%.

For N#CCC(=O)N1CC2(CC(c3cccc(NC(=O)COc4ccc(Cl)cc4)c3)=NO2)C[C@@H]1C(N)=O (some centres undefined) the results were NadD block 8, rCAG binder 13, ASAP1 inh -7 and ARFGAP1 inh 6.
`CCOC(=O)[C@]12CCCC=C1N(CCCOC)C(=O)[C@@H]2CC(=O)NCc1ccccc1` gave rCAG binder 1.
CN1[C@H](Cc2ccccc2)COc2cccc(N3CCCC3)c2S1(=O)=O was read as rCAG binder 4.
For Cn1c(=O)c2cc(NCc3ccccc3)nnc2n(C)c1=O the results were NadD block 5, rCAG binder -2, ASAP1 inh 44*, ARFGAP1 inh 28*, ASAP1 inh confirm 9 and ARFGAP1 inh conf 0.
`Cc1cc(Br)cn2c(Cc3ccsc3)c(-c3ccc(Cl)cc3)nc12` gave NadD block 3.
Cc1cccc(NC(=O)Cn2cnc3c(oc4ccccc43)c2=O)c1C was read as NadD block -9, rCAG binder 0, ASAP1 inh 33*, ARFGAP1 inh 29*, ASAP1 inh confirm 49* and ARFGAP1 inh conf 59*.
COc1ccc(-n2c(N)c(C(=O)NCC3CCCO3)c3nc4ccccc4nc32)c(OC)c1 (centres undefined) was read as NadD block -6, rCAG binder 7, ASAP1 inh 31*, ARFGAP1 inh 28*, ASAP1 inh confirm 14 and ARFGAP1 inh conf 6.
Screening NC(=O)C1CCN(C2=C(Cl)C(=O)c3ccccc3C2=O)CC1 returned NadD block 13, rCAG binder 4, ASAP1 inh 41*, ARFGAP1 inh 29*, ASAP1 inh confirm 17 and ARFGAP1 inh conf 1.
Screening Cc1ccc(S(=O)(=O)Nc2ccc(-c3csc(-c4ccccc4)n3)cc2)cc1 returned NadD block 4, rCAG binder 28, ASAP1 inh -7 and ARFGAP1 inh 9.
`CCOC(=O)[C@]12CCCC=C1N(CCCOC)C(=O)[C@@H]2CC(=O)NCC1CCCCC1` gave rCAG binder -1.
Screening Fc1ccc(Nc2cncc(-c3ccsc3)c2)cc1Cl returned NadD block 2, rCAG binder 7, ASAP1 inh 39*, ARFGAP1 inh 29*, ASAP1 inh confirm 14 and ARFGAP1 inh conf 5.
`COc1ccc(/C=C2\SC(=S)N(N3CCOCC3)C2=O)c(OC)c1` gave NadD block -11, rCAG binder 1, ASAP1 inh 5 and ARFGAP1 inh -4.
`Cc1ccc(CNC(=O)C2CC(=O)N(CCC(C)C)C2)cc1` (centres undefined) gave NadD block -8, rCAG binder -4, ASAP1 inh -4 and ARFGAP1 inh 6.
`CCOC(=O)[C@]12CCC=C1N(Cc1ccc(Cl)cc1Cl)C(=O)[C@H](CC(=O)N1CCN(C(=O)c3ccco3)CC1)C2` gave NadD block -1, rCAG binder 4, ASAP1 inh -11 and ARFGAP1 inh -10.
For C[n+]1c(-c2ccc(C=NNC(=O)c3ccc(C(=O)NN=Cc4ccc(-c5cn6ccccc6[n+]5C)cc4)cc3)cc2)cn2ccccc21 the results were rCAG binder 13, ASAP1 inh 42*, ARFGAP1 inh 66*, ASAP1 inh confirm 50* and ARFGAP1 inh conf 90*.
CCCCCCCCCCCC(=O)c1c(O)cccc1O was read as NadD block 20, rCAG binder 41*, ASAP1 inh 28*, ARFGAP1 inh 14, ASAP1 inh confirm 11, rCAG binder conf 39* and dCAG dye counter 23*.
Screening O=C(Nc1ccccc1)Nc1nc2ncccn2c1-c1ccc(F)cc1 returned rCAG binder 2.
For Cc1cc(C(=O)COC(=O)c2n[nH]c3ccccc23)c(C)n1C the results were NadD block 7, rCAG binder 4, ASAP1 inh 34*, ARFGAP1 inh 33*, ASAP1 inh confirm 35* and ARFGAP1 inh conf 52*.
`COC(=O)c1ccc(COc2ccc(/C=C(\C#N)c3nc4ccccc4[nH]3)cc2OC)o1` gave NadD block 18, rCAG binder 18, ASAP1 inh 35*, ARFGAP1 inh 61*, ASAP1 inh confirm 78* and ARFGAP1 inh conf 108*.
COC(=O)[C@H](Cc1ccccc1)NC(=O)/C=C/[C@H]1O[C@@H](n2ccc(=O)[nH]c2=O)[C@H](O)[C@@H]1O was read as NadD block -1, rCAG binder 5, ASAP1 inh 3 and ARFGAP1 inh -6.
Screening Cc1noc(NS(=O)(=O)c2ccc(NC(=O)COc3ccc(C#N)cc3)cc2)c1C returned NadD block -7, rCAG binder 13, ASAP1 inh -4 and ARFGAP1 inh 4.
`COc1ccccc1N1CCN(S(=O)(=O)c2ccc3c(c2)CCC(=O)N3)CC1` gave rCAG binder 4.
`CSc1nccc(Nc2ccccc2)c1C#N` gave NadD block -3, rCAG binder 0, ASAP1 inh -5 and ARFGAP1 inh 0.
For O=C1CC(N2CCOCC2)=NC(=O)N1c1ccc(Br)cc1 the results were rCAG binder 5.
For O=C(CSc1nnnn1-c1ccccc1)Nc1nsc(-c2ccc(Cl)cc2)n1 the results were NadD block 7, rCAG binder 4, ASAP1 inh 26*, ARFGAP1 inh 44*, ASAP1 inh confirm 45* and ARFGAP1 inh conf 58*.
For CC1CN(S(=O)(=O)c2ccc(NC(=O)c3cc(-c4ccccc4O)n[nH]3)cc2)CC(C)O1 (centres undefined) the results were NadD block 3, rCAG binder 37*, ASAP1 inh 26*, ARFGAP1 inh 0, ASAP1 inh confirm 21, rCAG binder conf 28 and dCAG dye counter 14*.
`CN(Cc1ccccc1F)C(=O)CN1c2cccc3cccc(c23)S1(=O)=O` gave NadD block -4, rCAG binder -12, ASAP1 inh 30*, ARFGAP1 inh 29*, ASAP1 inh confirm 41* and ARFGAP1 inh conf 51*.
For NS(=O)(=O)c1ccc(N/N=C/c2ccc(O)cc2O)c([N+](=O)[O-])c1 the results were NadD block -3, rCAG binder 16, ASAP1 inh 13 and ARFGAP1 inh 18.
`O=C(Nc1ccc(-c2nc3ccc(NC(=O)c4cccs4)cc3[nH]2)cc1)c1cccs1` gave NadD block 28, rCAG binder 18, ASAP1 inh 37*, ARFGAP1 inh 73*, ASAP1 inh confirm 74* and ARFGAP1 inh conf 124*.

Bioassay records (PubChem BioAssay)
